Results on 22 molecules are retold here after ChEMBL document CHEMBL3877332, “Synthesis, Biological Evaluation, and Autophagy Mechanism of 12N-Substituted Sophoridinamines as Novel Anticancer Agents” (ACS Med Chem Lett, 2017).

The source made the active and inactive calls. The calls are words filed in the database; no cut-off is given here.

Data set [1] in a line: Antiproliferative activity against human HepG2 cells assessed as reduction in cell viability by MTT assay. It is filed as functional, cell-based.
The nature of data set [2]: Antiproliferative activity against human HMLE cells assessed as reduction in cell viability by MTT assay. It is filed as functional, cell-based.
Data set [3] in a line: Antiproliferative activity against human K562 cells assessed as reduction in cell viability by MTT assay. The class given is functional, cell-based.
Data set [4] in a line: AUCt in Sprague-Dawley rat at 25 mg/kg, po measured up to 24 hrs. It is filed as ADME, organism-based. More on the design: time < 24 hr, dose 25 mg/kg, route oral. The following applies: in vivo. Summed up: (§1)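 Adult male Sprague-Dawley rats were given a single oral dose of 25 mg/kg. Nine blood samples (0.3 mL) were taken over 24 h. n = 3.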
The nature of data set [5]: Tmax in Sprague-Dawley rat at 25 mg/kg, po measured up to 24 hrs. The class given is ADME, organism-based. The conditions noted are these: in vivo. The procedure, abridged:
as §1

Data set [6] in a line: AUC (0 to infinity) in Sprague-Dawley rat at 25 mg/kg, po measured up to 24 hrs. The conditions noted are these: in vivo. Further details: dose 25 mg/kg, route oral, time infinity. It is filed as ADME, organism-based. Summed up:
as §1

The nature of data set [7]: Cmax in Sprague-Dawley rat at 25 mg/kg, po measured up to 24 hrs. It is filed as ADME, organism-based. More on the design: dose 25 mg/kg, route oral. The conditions noted are these: in vivo. The procedure, abridged: as §1
Data set [8] is described as follows: MRT in Sprague-Dawley rat at 25 mg/kg, po measured up to 24 hrs. The class given is ADME, organism-based. The conditions noted are these: in vivo. The procedure, abridged: as §1
The nature of data set [9]: Half life in Sprague-Dawley rat at 25 mg/kg, po measured up to 24 hrs. The class given is ADME, organism-based. The conditions noted are these: in vivo. The procedure, abridged: as §1
For data set [10], the system named is HepG2. In words: Reduction in lysosomal acidification in human HepG2 cells at 50 uM after 6 hrs by DAPI/lyso tracker red-double staining based confocal microscopic analysis relative to control. The class given is functional, cell-based. The procedure, abridged:
(§2)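 HepG2 cells were incubated at 5 μM (test agent) or 50 μM (chloroquine) for 6 h, then stained with LysoTracker Red. Nuclei were stained with DAPI and cells imaged by confocal microscopy (×63). LysoTracker Red signal was quantified per cell against untreated control.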

Data set [11] in a line: Cytotoxicity against human HepG2 cells assessed as reduction in cell viability at 50 uM by MTT assay. The class given is functional. Summed up:
(§3)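 HepG2 cells were exposed to test agent at 5 μM or chloroquine at 50 μM for the indicated times. Viability was measured by MTT assay.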

The subject of data set [12] is A549. Kind of data set: Blockade of autophagic flux in human A549 cells assessed as increase in LC3-2 level at 5 uM after 8 hrs in presence of rapamycin by Western blot analysis. The class given is functional, cell-based. The procedure, abridged: (§4)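 A549 and HepG2 cells were pretreated with chloroquine (10 μM) or rapamycin (200 nM) for 2 h. Compound was then added at 5 μM for 8 h. LC3 turnover (LC3-II) was detected by Western blot.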

Data set [13] has as its system HepG2. In words: Blockade of autophagic flux in human HepG2 cells assessed as increase in LC3-2 level at 5 uM after 8 hrs in presence of rapamycin by Western blot analysis. It is filed as functional, cell-based. The procedure, abridged: as §4
Data set [14] has as its system HepG2. In words: Blockade of autophagic flux in human HepG2 cells assessed as increase in LC3-2 level at 5 uM after 8 hrs in presence of chloroquine by Western blot analysis. It is filed as functional, cell-based. Summed up: as §4
Data set [15] concerns A549. In words: Blockade of autophagic flux in human A549 cells assessed as increase in LC3-2 level at 5 uM after 8 hrs in presence of chloroquine by Western blot analysis. It is filed as functional, cell-based. Summed up:
as §4

Data set [16] has as its system HepG2. In words: Reduction in lysosomal acidification in human HepG2 cells at 5 uM after 6 hrs by DAPI/lyso tracker red-double staining based confocal microscopic analysis relative to control. The class given is functional, cell-based. The procedure, abridged:
as §2

Data set [17] concerns HepG2. Kind of data set: Induction of autophagosome accumulation in human HepG2 cells transfected with EGFP-LC3 assessed as punctate dot formation at 5 uM after 6 hrs by fluorescent microscopic analysis relative to control. The class given is functional, cell-based. Summed up: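 HepG2 cells were transfected with an EGFP-LC3 plasmid, then exposed 24 h later to 5 μM or left untreated for 6 h. Cells were imaged by fluorescence microscopy, and EGFP-LC3 puncta per cell were counted in at least 100 cells per group.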

The subject of data set [18] is HepG2. Kind of data set: Blockade of autophagic flux in human HepG2 cells transfected with mCherry-EGFP-LC3 assessed as punctate dot formation at 5 uM after 6 hrs by DAPI staining-based confocal microscopic analysis. It is filed as functional, cell-based. Summed up:
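HepG2 cells were transfected with an mCherry-EGFP-LC3 tandem plasmid and treated at 5 μM for 6 h (CQ 50 μM alongside). Imaging was by confocal microscopy with DAPI-stained nuclei. GFP/mCherry double-positive and mCherry single-positive puncta per cell were counted in ≥100 cells per count. Data are the mean of three independent experiments ± SD.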

Data set [19] concerns A549. In words: Induction of autophagosome accumulation in human A549 cells transfected with EGFP-LC3 assessed as punctate dot formation at 5 uM after 6 hrs by fluorescent microscopic analysis relative to control. It is filed as functional, cell-based.
A short description of data set [20]: Cytotoxicity against human HepG2 cells assessed as reduction in cell viability at 5 uM by MTT assay. It is filed as functional. The procedure, abridged:
as §3

For the molecule `O=C(c1ccc(Cl)cc1)N1C[C@H]2CCCN3CCC[C@@H]([C@H]23)[C@H]1CCCCNCCc1cccc2c1OCO2`, the IC50 in data set [1] was above 20 µM.
As to `COc1cc(NCCCC[C@@H]2[C@H]3CCCN4CCC[C@H](CN2S(=O)(=O)c2ccc(Cl)cc2)[C@@H]34)cc(OC)c1OC`, the IC50 in [1] came to 7.9 µM.
For `CC[C@@]1(O)C(=O)OCc2c1cc1n(c2=O)Cc2cc3c(CN(C)C)c(O)ccc3nc2-1` [TOPOTECAN], the IC50 came to 0.75 µM in data set [2] and 1.15 µM in [3].
With `COC(=O)CCC[C@@H]1[C@H]2CCCN3CCC[C@H](CN1S(=O)(=O)c1ccc(Cl)cc1)[C@@H]23`, in [1], the IC50 came out at 15.8 µM.
`O=S(=O)(c1ccc(Cl)cc1)N1C[C@H]2CCCN3CCC[C@@H]([C@H]23)[C@H]1CCCCNCc1cccc2c1OCO2`: the IC50 in data set [1] amounted to 3.8 µM.
The molecule `Clc1ccc(CN2C[C@H]3CCCN4CCC[C@@H]([C@H]34)[C@H]2CCCCNCc2cccc3c2OCO3)cc1` displayed an AUC(0-t) at 24 h in [4] of 5.7 µM·h. The values for the IC50 in [2], in data set [3] and in data set [1] were 0.64 µM, 1.14 µM and 2.6 µM, respectively. Moreover, the Tmax in [5] worked out at 1.2 h. The molecule also gave an AUC(0-inf) in [6] of 6.8 µM·h. In data set [7], this molecule gave a Cmax of 2700 nM. This molecule showed a mean residence time MRT in [8] of 9.1 h. The half-life in [9] was 11.2 h.
On to `CCN(CC)CCCC(C)Nc1ccnc2cc(Cl)ccc12` (configuration not stated) [CHLOROQUINE], for which the result in the data set with HepG2 [10] was Active. Moreover, the Activity in data set [11] was found to be 50%.
On to `COC(=O)CCC[C@@H]1[C@H]2CCCN3CCC[C@H](CN1C(=O)NCCCl)[C@@H]23`, for which the IC50 in [1] was above 50 µM.
Take `COc1cc(NCCCC[C@@H]2[C@H]3CCCN4CCC[C@H](CN2Cc2ccc(Cl)cc2)[C@@H]34)cc(OC)c1OC`: in data set [1], the IC50 turned out to be 6.4 µM.
Consider `O=S(=O)(c1ccc(Cl)cc1)N1C[C@H]2CCCN3CCC[C@@H]([C@H]23)[C@H]1CCCCNCCc1cccc2c1OCO2`, for which the half-inhibitory concentration (IC50) in [1] was determined as 5.5 µM.
As for `COc1cc(CNCCCC[C@@H]2[C@H]3CCCN4CCC[C@H](CN2Cc2ccc(Cl)cc2)[C@@H]34)cc(OC)c1OC`, the outcome in the data set with A549 [12], in the data set with HepG2 [13], in the data set with HepG2 [14], in the data set on A549 [15], in the data set with HepG2 [16] and in the data set with HepG2 [17] was Active. Further, the result in the data set on HepG2 [18] and with A549 [19] was Active. The AUC(0-t) at 24 h in data set [4] is 10.8 µM·h. Further, the IC50 in [2] was 0.55 µM; in data set [3], 1.03 µM; in data set [1], 1.7 µM. Moreover, in data set [5], the Tmax worked out at 1.6 h. The AUC(0-inf) in data set [6] is 13.3 µM·h. For the same molecule, the highest concentration (Cmax) in data set [7] was 4900 nM. In addition, the MRT in data set [8] worked out at 11.6 h. In addition, the Activity in data set [20] stood at 50%. Besides, in [9], the half-life is 13 h.
In the case of `CC(C)(C)C(=O)N1C[C@H]2CCCN3CCC[C@@H]([C@H]23)[C@H]1CCCCO`, in [1], the IC50 is above 50 µM.
As for `OCCCC[C@@H]1[C@H]2CCCN3CCC[C@H](CN1Cc1ccc(Cl)cc1)[C@@H]23`, the IC50 in data set [1] is 9.3 µM.
The same measure, in the same setting: under `O=C(c1ccc(Cl)cc1)N1C[C@H]2CCCN3CCC[C@@H]([C@H]23)[C@H]1CCCCNCc1cccc2c1OCO2` stands 16.5 µM.
For the molecule `COC(=O)CCC[C@@H]1[C@H]2CCCN3CCC[C@H](CN1C(=O)N(CCCl)N=O)[C@@H]23`, the IC50 in data set [1] came out at 38.3 µM.
`O=S(=O)(c1ccc(Cl)cc1)N1C[C@H]2CCCN3CCC[C@@H]([C@H]23)[C@H]1CCCCO`: in [1], the IC50 worked out at 28.8 µM.
On the same count and under the same terms, under `COC(=O)CCC[C@@H]1[C@H]2CCCN3CCC[C@H](CN1C(=O)C(C)(C)C)[C@@H]23` stands above 50 µM; under `O=C(c1ccc(Cl)cc1)N1C[C@H]2CCCN3CCC[C@@H]([C@H]23)[C@H]1CCCCO`, above 50 µM.
As to `Clc1ccc(CN2C[C@H]3CCCN4CCC[C@@H]([C@H]34)[C@H]2CCCCNc2cccc3c2OCO3)cc1`, in data set [1], the IC50 amounted to 10.6 µM.
On the same count and under the same terms, next, `COc1cc(CNCCCC[C@@H]2[C@H]3CCCN4CCC[C@H](CN2C(=O)c2ccc(Cl)cc2)[C@@H]34)cc(OC)c1OC`: above 20 µM.
As for `Clc1ccc(CN2C[C@H]3CCCN4CCC[C@@H]([C@H]34)[C@H]2CCCCNCCc2cccc3c2OCO3)cc1`, the AUC(0-t) at 24 h in [4] is 6.1 µM·h. For the same molecule, the IC50 came out at 0.68 µM in [2], 1.09 µM in data set [3] and 2.6 µM in data set [1]. The Tmax in data set [5] is 1.8 h. The molecule also showed an AUC(0-inf) in [6] of 11.7 µM·h. The same molecule showed a Cmax in data set [7] of 2900 nM. In data set [8], this molecule yielded an MRT of 10.8 h. This molecule also had a half-life in data set [9] of 21.9 h.
For the molecule `COC(=O)CCC[C@@H]1[C@H]2CCCN3CCC[C@H](CN1C(=O)c1ccc(Cl)cc1)[C@@H]23`, in data set [1], the IC50 was above 50 µM.
